Assay outcomes (PubChem BioAssay)
H69AR growth 86K = blocks growth of human H69AR lung tumor cells; hit rate 6% among 85,000; viability, % at 10 µM; H69AR lung tumor viability, ATP luminescence, 72 h; stronger effect = lower value;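 active means viability at or below 40%; inactive means viability above 40%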;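 further: multidrug resistant small cell line overexpressing MRP-1 efflux transporter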
HUVEC inhibit = inhibitors of human endothelial cell proliferation. HUVEC proliferation, CellTiter-Glo luminescence, 72 h; stronger effect = lower value. viability, % at 10 µM (by protocol). hit rate 1.1% among 86,000. AID 648;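 active means viability at or below 30%; inactive means viability above 30%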
PTEN del growth = growth suppressors of cells with PTEN tumor suppressor deletion. AID 827. hit rate 1.2% among 140,000. HCT116 PTEN-null viability, CellTiter-Glo, 60 h; stronger effect = lower value. viability, % at 10 µM;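 active means viability at or below a set limit, 4 SD under the median of all tested compounds, cut at about 3.7% in these data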;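 further: PTEN knockout HCT116 line with beta catenin targeted HCT116 as companion control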
Lung fibro prol = blocks proliferation of human lung fibroblasts | viability, % at 10 µM | hit rate 1.1% among 85,000 | LL 47 human lung fibroblast viability, ATP luminescence; stronger effect = lower value;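 active means viability at or below 50% in the single dose screen; inactive means viability above 50%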;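 further: compound exposure lasted 72 h before the ATP readout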
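Material: Human LL 47 lung fibroblast cells | Input: 1,150 cells/well | Buffer or medium: IMEM plus 15% FBS | Compound dosing: 0.1% DMSO in all compound wells | Times: Overnight cell rest, 72 h compound treatment at 37 °C | Signal: CellTiter-Glo luminescence measuring cellular ATP | Measure: % viability versus median cells-only luminescence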
bCat KO growth = beta-catenin-lacking colon tumor cell growth suppression | HCT116 beta-catenin knockout viability, CellTiter-Glo, 60 h; stronger effect = lower value | viability, % at 10 µM | hit rate 1.5% among 140,000;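 active means viability at or under a set limit, the compound median less 4 SD, cut at about 6% in these data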
Numbers stand for hits; n = inactive; x = no result shown. Only a selection was taken, and hits are over-represented in it overall.

SMILES	H69AR growth 86K	HUVEC inhibit	PTEN del growth	Lung fibro prol	bCat KO growth
Cc1cc2nc(NC3=NCN(Cc4ccc5c(c4)OCO5)CN3)nc(C)c2cc1C	22.6	n	x	48.7	x
Cc1cccc(C2NC(c3cccc(C)c3)C([N+](=O)[O-])C(C)(C)C2[N+](=O)[O-])c1 (stereo not drawn)	x	x	n	x	n
COc1ccc(CC(=O)Nc2cc(C)c3c(=O)oc4ccccc4c3n2)cc1	22.1	n	x	n	x
Cc1ccccc1C(=O)O/N=C/c1c(N2CCOCC2)n(C)c2ccccc12	x	x	n	x	n
CCCn1c(/N=C/c2cc(OC)ccc2O)nc2ccccc21	40	n	n	n	n
Cc1c(/C=C(\C#N)c2nn(-c3ccccc3)c(N)c2C#N)c2ccccc2n1Cc1ccc(F)cc1	9.6	n	n	n	n
C=CCn1c(SCC(=O)N2CCOCC2)nc2scc(-c3ccco3)c2c1=O	n	n	n	n	n
COc1ccc2[nH]c3c(Cl)ncnc3c2c1	x	x	n	x	5.7
COc1ccc(S(=O)(=O)N2CCN(C)CC2)cc1C	n	n	n	n	n
COC(=O)/C=c1/s/c(=C(/C#N)C(=O)N2CCCCC2)n(-c2ccccc2)c1=O	36	n	n	n	n
COc1ccc(Cn2c(CCC(=O)Nc3ccccc3)nc3cccnc32)cc1	n	n	n	n	n
CCCCNS(=O)(=O)c1ccc2nc(-c3cccnc3)cc(C(=O)NC(C)C)c2c1	x	x	n	x	n
CCOc1cc(CNn2cnnc2)ccc1OCC(=O)NC1CCCCC1	n	n	n	n	n
Cc1cc(C)cc(C(=O)O/N=C(\N)c2ccc(Br)cc2)c1	34	n	n	n	n
O=C(Nc1ccccc1-c1ccccc1NC(=O)c1ccco1)c1ccco1	40	n	n	n	n
Cc1ccc(C(=O)O/N=C(\N)c2ccc(Br)cc2)cc1C	28	n	n	n	n
c1ccc(-c2nc(N3CCN(c4ccccc4)CC3)nc(-n3ccnc3)n2)cc1	n	n	n	n	n
CC(C)CC(=O)Nc1ccccc1-c1nnn(CC(=O)N2CCc3ccccc3C2)n1	n	n	n	n	n
COc1ccc(NC(=O)c2c(C(F)(F)F)nn(C)c2SCc2ccccc2)cc1	x	x	n	x	n
CCOc1ccc(C2CC(=O)NC(SCC(=O)OC)=C2C#N)cc1 (stereo not drawn)	n	n	n	n	n
O=C(Nc1ccc(SC(F)F)cc1)C12CCC(CC1)C2	x	x	n	x	n
Cc1cccc(C)c1OCC(=O)OC/C(O)=C(\C#N)c1nc2ccccc2[nH]1	x	x	n	x	n
COc1cc(NC(=O)c2c(F)c(F)c(F)c(F)c2F)c(OC)cc1Cl	14	n	n	n	n
Cc1onc(-c2ccccc2)c1C(=O)N1CCCc2ccccc21	n	n	n	n	n
CC(N=c1ccccn1C(=O)Nc1cccc(C(F)(F)F)c1)c1ccco1 (stereo not drawn)	n	n	n	n	n
SMILES	H69AR growth 86K	HUVEC inhibit	PTEN del growth	Lung fibro prol	bCat KO growth
O=C(Nc1ccc2c(c1)CCC2)C1CCN(c2c3c(nc4ncnn24)CCC3)CC1	32	n	n	n	n
COc1ccc(OC)c(S(=O)(=O)N(C)CC(=O)Nc2ccccc2OC)c1	n	n	n	n	n
CCNc1nc(NC(C)(C)C)nc(N(C#N)CC)n1	33	n	n	n	n
CN(C)S(=O)(=O)c1ccc(S(=O)(=O)N(Cc2ccco2)Cc2ccccc2Cl)cc1	40	n	n	n	n
O=C(Nc1ccc(N2CCCCC2)cc1)c1cncc(Br)c1	n	n	n	n	n
Cc1oc2c(c1C(=O)c1ccccc1)C(=O)C(=O)c1ccccc1-2	1.4	3.1	1.5	2.1	1.2
O=C1C(Cl)=C(NCC2CCCO2)C(=O)N1Cc1ccccc1 (stereo not drawn)	n	n	n	n	n
Cc1nc([N+](=O)[O-])c(Br)n1CC(=O)c1ccccc1	35	n	n	n	n
CC(=O)c1sc(Nc2nc3ccc(F)cc3s2)nc1C	21	n	n	n	n
CCOC(=O)c1sc(NC(=O)Nc2cccc(Cl)c2)cc1C	x	x	2.4	x	3.6
c1ccc(CCc2nn3c(Cn4nnc5ccccc54)nnc3s2)cc1	x	x	n	x	n
CCOC(=O)N1CCN(C(=O)c2ccccc2-c2ccccc2)CC1	18.8	n	n	n	n
COc1ccc(-c2coc3cc4oc(=O)cc(-c5ccccc5)c4cc23)cc1F	x	x	2.1	x	2.6
COc1ccc(OCCn2c(=N)n(CCO)c3ccccc32)cc1	n	n	n	n	n
COc1ccc(-c2ccc(-c3nnn(CC(=O)N4CCOCC4)n3)cc2)cc1	24.1	n	n	37.8	n
CCc1ccc(-c2nc(C(N)=O)c3[nH]c(=O)n(-c4ccccc4OC)c3n2)cc1	16	n	n	37	n
CCN1C(=O)/C(=C/N(C(C)=O)c2ccccc2)N(c2ccccc2)C1=S	16.1	n	n	n	n
O=C(/C=C/c1cccc([N+](=O)[O-])c1)NC(=S)Nc1ccc(CN2CCOCC2)cc1	x	x	n	x	n
COc1ccc(S(=O)(=O)N2CCC(C(=O)N3CCCCCC3)CC2)cc1	n	n	n	n	n
CC(C)CC(=O)N1CCN(c2ccc([N+](=O)[O-])cc2Cl)CC1	x	x	n	x	n
CCCN(C(=O)c1ccccc1N)c1c(C)n(C)n(-c2ccccc2)c1=O	n	n	n	n	n
COC(=O)c1nnn(-c2nonc2N)c1CSc1ccc(Cl)cc1	n	n	n	n	n
CC1=C(C)CS(=O)N(c2ccc(S(N)(=O)=O)cc2)C1 (stereo not drawn)	12	n	n	n	n
Cc1ccc(NC2=C/C(=N\S(=O)(=O)c3cccs3)c3ccccc3C2=O)c(C)c1	2.0	2.9	1.3	2.2	1.5
CCN(CC)c1ccc2cc(C(=O)Nc3cccnc3N3CCOCC3)c(=O)oc2c1	21	n	x	n	x
SMILES	H69AR growth 86K	HUVEC inhibit	PTEN del growth	Lung fibro prol	bCat KO growth
COc1ccc(/C=C\C(=O)CC(O)(c2ccccc2)C(F)(F)F)cc1 (stereo not drawn)	1.2	n	n	n	n
COc1ccc(C(=O)/C=C/c2cccs2)c(OC(=O)c2cccc([N+](=O)[O-])c2)c1	x	x	n	x	n
Cc1n[nH]c(C)c1S(=O)(=O)N1CCC(C(=O)N2CCn3c2nc2ccccc23)CC1	n	n	n	n	n
O=C1CC(Sc2nnc(-c3ccccc3)o2)C(=O)N1c1ccccc1 (stereo not drawn)	1.8	n	n	n	n
COc1ccc(CCn2c(N)c(C(=O)NCc3ccco3)c3nc4ccccc4nc32)cc1OC	24.1	n	n	n	n
O=C(CCc1ccccc1)Nc1nnc(-c2cccs2)o1	n	n	n	n	n
O=C(N/N=C/c1ccc([N+](=O)[O-])o1)c1cc(-c2cccc(Br)c2)nc2ccccc12	x	x	1.7	x	1.8
Cc1ccc(CN(C(=O)c2cc(=O)c3cc(Cl)c(C)cc3o2)C2CCS(=O)(=O)C2)cc1 (stereo not drawn)	26	n	n	n	n
COC(=O)COc1ccc(S(=O)(=O)Nc2ccc3c(c2)OCO3)cc1	n	n	n	n	n
C=CCSc1nc2ccccc2n1C(=O)/C=C/c1cc(OC)c(OC)c(OC)c1	x	x	2.4	x	3.1
